Results reported in publication PMC6072253 (ACS Omega, 2018).
Values after ≈ are worked out from the molar mass of the structure shown. Values joined by “and” are separate entries in the source; they are usually repeats but may differ in a detail not shown here. Identical values can stand only once.

Columns and labels:
[1] = successive pKa of the acid itself; no reference given; cited from earlier work
Cdk-9 = details: read-out: Cdk-9 IC50; cited from earlier work
[2] = solubility in reaction solvents for scale-up; format: physicochemical
Cdk-2/A = Cdk-2/A (Homo sapiens, UniProt P24941); assay: Cdk-2/A radioactive; format: biochemical; details: read-out: % inhibition (±SD) Cdk-2/A, 500 nM
Outline: (§1)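 Radioactive filter-binding kinase assay using 33P-ATP, run at an external kinase-profiling centre, with the test compound at 500 nM. Enzyme activity remaining was expressed as a percentage of control, and % inhibition was calculated as 100 − % enzyme activity.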

[3] = thermodynamic equilibrium solubility in water; format: physicochemical; details: 25 °C, 24 h
Outline: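 Excess solid was added to water, vortexed for 5 min, then shaken at 300 rpm and 25 °C for 24 h. After centrifugation (14 000 rpm, 10 min), the supernatant was quantified by reversed-phase C18 HPLC. Elution used a methanol/0.1% formic acid gradient with photodiode detection and a 37 °C column. Calibration covered 5–160 μg/mL.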

[4] = in vitro dissolution under sink conditions; format: physicochemical
Outline: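 Samples (1 mL) were taken at 15, 30, 60, 120, 240 and 360 min and replaced with fresh prewarmed medium. Samples were filtered (0.45 μm PVDF), diluted in methanol and quantified by HPLC. Runs were in triplicate. AUC0–t was obtained by the trapezoidal rule to the last time point.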

[5] = oral pharmacokinetics in BALB/c mice; format: in vivo; details: 50 mg/kg
Outline: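 Male BALB/c mice aged 8–13 weeks received a single oral dose of 50 mg/kg in 1% v/v Tween 80 + 0.5% w/v sodium CMC. Retro-orbital blood was collected into K2EDTA (n = 3/time point) at 0.25–24 h. Plasma was prepared within 30 min and stored below −60 °C. Plasma was analysed by LC-MS/MS (LLOQ 5.05 ng/mL), and parameters were derived by noncompartmental analysis.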

Cdk-9/T1 = Cdk-9/T1 (Homo sapiens, UniProt P50750); assay: Cdk-9/T1 radioactive; format: biochemical; details: read-out: % inhibition (±SD) Cdk-9/T1, 500 nM
Chain of Cdk-9/T1 (P50750 whole entry): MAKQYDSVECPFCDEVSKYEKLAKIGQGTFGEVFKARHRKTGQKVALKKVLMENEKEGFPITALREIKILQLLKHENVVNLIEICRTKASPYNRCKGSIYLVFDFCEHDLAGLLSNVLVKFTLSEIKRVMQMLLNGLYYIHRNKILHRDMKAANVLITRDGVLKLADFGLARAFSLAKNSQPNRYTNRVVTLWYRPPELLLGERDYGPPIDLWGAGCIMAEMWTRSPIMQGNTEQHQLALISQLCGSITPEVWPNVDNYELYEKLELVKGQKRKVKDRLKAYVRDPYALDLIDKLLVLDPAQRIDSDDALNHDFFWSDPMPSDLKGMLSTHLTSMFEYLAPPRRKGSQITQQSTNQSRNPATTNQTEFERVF
Chain of Cdk-9/T1 (O60563 whole entry partner): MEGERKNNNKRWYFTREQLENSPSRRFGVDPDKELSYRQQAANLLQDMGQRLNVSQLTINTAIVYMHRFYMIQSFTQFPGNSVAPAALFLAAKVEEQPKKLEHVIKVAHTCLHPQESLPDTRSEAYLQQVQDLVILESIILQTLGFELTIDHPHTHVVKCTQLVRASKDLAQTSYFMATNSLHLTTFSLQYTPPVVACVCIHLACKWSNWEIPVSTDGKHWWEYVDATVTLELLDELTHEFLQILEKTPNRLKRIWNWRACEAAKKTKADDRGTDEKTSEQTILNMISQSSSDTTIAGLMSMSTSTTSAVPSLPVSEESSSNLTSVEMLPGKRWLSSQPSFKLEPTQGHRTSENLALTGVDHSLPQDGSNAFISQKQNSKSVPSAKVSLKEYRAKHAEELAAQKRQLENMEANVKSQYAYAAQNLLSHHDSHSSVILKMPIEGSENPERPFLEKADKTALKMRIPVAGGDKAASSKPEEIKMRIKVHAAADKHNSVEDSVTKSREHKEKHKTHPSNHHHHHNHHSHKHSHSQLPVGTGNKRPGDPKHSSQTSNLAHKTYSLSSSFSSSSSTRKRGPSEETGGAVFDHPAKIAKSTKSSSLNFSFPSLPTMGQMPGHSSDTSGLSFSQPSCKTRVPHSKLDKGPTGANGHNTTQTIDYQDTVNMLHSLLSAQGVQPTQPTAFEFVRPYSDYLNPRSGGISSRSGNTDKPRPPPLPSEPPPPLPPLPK
Outline: as §1

[6] = moisture content by loss on drying; format: physicochemical; details: at the end of 6 months

In the case of `Nc1ccc(C(=O)O)cc1` [4-aminobenzoic acid], the “pKa values of counterions” value [1] is given as 2.38.
In the case of `CN1CC[C@H](c2c(O)cc(O)c3c(=O)cc(/C=C/c4c(Cl)cccc4Cl)oc23)[C@H](O)C1` [IIIM-290, 2-((E)-2,6-Dichlorostyryl)-5,7-dihydroxy-8-((3S,4R)-3-hydroxy-1-methylpiperidin-4-yl)-4H-chromen-4-one], the IC50 (Cdk-9) is listed as 1.9 nM, the solubility in methanol [2] is listed as 500 µg/mL (≈ 1080 µM) and the solubility ([2]; methanol, solubility in methanol) is listed as about 500 µg/mL (≈ 1080 µM). The inhibition at 0.5 µM (Cdk-2/A) was 90 ± 0.2%, the “thermodynamic equilibrium solubility in water” value [3] was ~8.6 µg/mL and 8.61 ± 1.8 µg/mL and the “% drug dissolved in HCl buffer (pH 1.2) at 30 min” value ([4]; HCl buffer pH 1.2, 0.25% SLS, 30 min) was 83%. The “AUC0–t (mean ± SEM), dissolution in HCl buffer (pH 1.2)” value ([4]; HCl buffer pH 1.2, 0.25% w/v SLS) was 2102.46 ± 80.09 μg/mL min, the “dissolution in phosphate buffer (pH 6.8) at the end of 60 min” value ([4]; phosphate buffer pH 6.8, 0.25% SLS, 60 min) was 63% and the “AUC0–t (mean ± SEM), dissolution in phosphate buffer (pH 6.8)” value ([4]; phosphate buffer pH 6.8, 0.25% w/v SLS) was 4898.69 ± 317.03 μg/mL min. For the same molecule, the “AUC0–t (mean ± SEM), dissolution in water” value ([4]; water, 0.25% w/v SLS) was 3557.23 ± 247.03 µg·min/mL, the “dissolution in water at the end of 120 min” value ([4]; water, 0.25% w/v SLS, 37 °C, 120 min) was 49 % w/v and the T1/2 [5] was 1.92 h. The AUC(0-t) ([5]; male, BALB/c, mouse, plasma, po, AUC0–t) was 2570 ng·h/mL, the Cmax ([5]; male, BALB/c, mouse, plasma, po, Cmax) was 656 ng/mL and the Tmax ([5]; male, BALB/c, mouse, plasma, po, Tmax) was 1 h. For the same molecule, the inhibition at 0.5 µM (Cdk-9/T1) was 94 ± 0.8% and the “% moisture content” value [6] was 3.5 % w/w.
In the case of `O=C(O)CC(O)(CC(=O)O)C(=O)O` [citric acid], the “pKa values of counterions” value [1] is given as 3.73.
